MrgX1 ag: human MrgX1 receptor agonism, primary screen; 310,000 tested, 0.44% active; MrgX1-HEK293 cells, Fluo-4 calcium fluorescence, agonist mode; hits give high values; AID 588627; B-score at 10 µM; Q96LB2;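 active means calcium response B-score plate-corrected fluorescence ratio at least 3 library SD, with starting fluorescence B-score inside 5 SD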
Target sequence (Q96LB2 whole entry, looked up): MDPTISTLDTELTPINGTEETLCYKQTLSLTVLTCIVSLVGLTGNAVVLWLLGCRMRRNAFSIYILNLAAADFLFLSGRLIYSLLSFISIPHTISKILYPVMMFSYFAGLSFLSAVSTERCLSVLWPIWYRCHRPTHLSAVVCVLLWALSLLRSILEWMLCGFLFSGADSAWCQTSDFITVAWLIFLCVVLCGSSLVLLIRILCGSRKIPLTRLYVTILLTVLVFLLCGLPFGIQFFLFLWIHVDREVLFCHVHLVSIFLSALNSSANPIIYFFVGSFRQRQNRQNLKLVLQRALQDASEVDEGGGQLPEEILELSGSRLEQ
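System – MrgX1-expressing HEK293 cells · Incubation – cells plated overnight, dye loaded 0.5 h 37 °C, 0.5 h room temperature · Technique – kinetic Fluo-4 NW fluorescence of intracellular calcium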
RGS4 pot: potentiators or activators of RGS4. HEK293 M3R/inducible RGS4, carbachol calcium flux Fluo4; hits give low values. B-score at 10 µM. AID 463111. 310,000 tested, 0.92% active;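 active means B-score of the integrated calcium signal more than 4 SD below the library mean, with starting fluorescence not abnormally high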;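 further: negative B-score means reduced calcium response which marks RGS4 activation or potentiation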
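Test system: HEK293 cells with stable M3R and inducible RGS4; also added: carbachol at ECmax as muscarinic agonist stimulus; schedule: dye loading 30 min 37 °C, buffer rest 30 min RT; technique: kinetic calcium fluorescence imaging with Fluo4-AM dye, 2 µM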
MrgX1 PAM: human MrgX1 positive allosteric modulation, primary screen. 310,000 tested, 0.63% active. B-score at 10 µM. Q96LB2. MrgX1-HEK293, Fluo-4 calcium flux, FDSS; hits give high values;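 active means plate-corrected calcium response at least 3 library SD above typical, normal starting fluorescence, not activating the receptor alone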;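 further: compound read alongside a low EC10 to EC30 dose of BAM8-22 agonist; peak minus trough fluorescence over baseline measured at the second addition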
MrgX1 antag: antagonists of human MrgX1 receptor. AID 588676. Q96LB2. 310,000 tested, 1.3% active. B-score at 10 µM. MRGX1-HEK293 calcium flux, Fluo-4, BAM8-22 antagonism; hits give low values;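 active means calcium-response B-score plate-corrected more than 3 library SD below zero, starting fluorescence within 5 deviations, no agonist response on first addition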;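 further: peak minus trough fluorescence over baseline after final BAM8-22 challenge near maximal dose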
RGS4 block: inhibitors of human RGS4 | P49798 | HEK293 M3R/RGS4 inducible, Fluo-4 calcium flux; hits give high values; triggered by carbachol at its EC20 | B-score at 10 µM | 310,000 tested, 0.45% active;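 active means B-score, a plate-corrected calcium signal, over three deviations above library mean, with baseline fluorescence within five deviations of library mean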;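 further: RGS4 expression induced by doxycycline in cells with stable M3 receptor; B-score is computed from the integrated fluorescence ratio over baseline after carbachol; higher B-score means a larger calcium signal and so more RGS4 inhibition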
Target sequence (P49798 whole entry, looked up): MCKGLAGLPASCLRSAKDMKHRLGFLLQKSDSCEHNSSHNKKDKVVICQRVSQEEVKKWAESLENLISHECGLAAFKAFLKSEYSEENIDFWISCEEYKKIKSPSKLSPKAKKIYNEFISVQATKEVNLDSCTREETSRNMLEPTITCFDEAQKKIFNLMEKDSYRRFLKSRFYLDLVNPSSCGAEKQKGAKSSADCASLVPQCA
RGS4 activ val: RGS4 activation, validation assay. shares compounds with RGS4 pot. HEK293 M3R/RGS4 inducible, carbachol calcium flux Fluo4. inhibition, % at 10 µM. 1,100 tested, 89% active. AID 602282;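 active means inhibition above 3 SD of the buffer control wells, cut at about 41% in these data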;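 further: signal is the integrated peak-minus-minimum Fluo4 fluorescence over baseline ratio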
M3R Ca counter: RGS4 activator counter-screen hit in non-induced cells | shares compounds with RGS4 pot | HEK293 M3R non-induced RGS4, Fluo4 calcium flux; after carbachol challenge at its EC90 | inhibition, % at 10 µM | 1,100 tested, 82% active;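 active means inhibition exceeding 3 SD of buffer-only control wells, cut at about 26% in these data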;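 further: percent drop in integrated peak-minus-baseline over baseline Fluo4 ratio after carbachol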
RGS4 block valid: validation of RGS4 inhibitors; shares compounds with RGS4 block; HEK293 M3R/RGS4, carbachol calcium Fluo-4 fluorescence; carbachol added at its EC20; 0 = buffer wells, 100 = carbachol control; calcium response, % at 10 µM; 1,700 tested, 65% active; AID 492999;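 active means duplicate-averaged calcium response above the buffer-only control mean plus 5 SD of those controls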;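 further: integrated fluorescence ratio F max minus min over baseline F0; higher response in RGS4-induced cells means RGS4 inhibition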
RGS4 uninduced: checks RGS4 inhibitor effects in non-induced HEK293 M3R cells. shares compounds with RGS4 block. carbachol calcium Fluo-4; submaximal (EC20) carbachol stimulus; buffer wells 0%, carbachol control wells 100%. activity (percent), % at 10 µM. 1,900 tested, 20% active. AID 493000; call rule not given here;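 further: RGS4 induction absent so cells express M3R without RGS4; higher means more calcium signal and flags a non-specific hit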
M3R basal Ca ctr: second counter-screen for RGS4 inhibitors: non-induced cells without carbachol. HEK293 M3R/RGS4 non-induced, Fluo-4 calcium, no carbachol; normalised: buffer wells 0%, carbachol wells 100%. AID 493001. shares compounds with RGS4 block. 1,900 tested, 22% active. calcium response (agonist-mode artifact), % at 10 µM;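 active means duplicate-averaged calcium rise in uninduced cells above buffer wells' mean plus 5 SD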
MrgX1 ag confirm: reconfirmed activator of human MrgX1 receptor signaling; MrgX1-HEK293, Fluo-4 calcium fluorescence, FDSS; shares compounds with MrgX1 ag; activation, % at 10 µM; AID 602412; 600 tested, 78% active;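 active means calcium signal rise, corrected for plate position, at least 3 library SD high, with starting brightness within 5 such deviations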; further: reference of the scale not given here
HEK293 Ca flux: MrgX1 antagonist counter-screen hit in parental HEK293 cells | shares compounds with MrgX1 antag | Fluo-4 calcium fluorescence, FDSS | fluorescence ratio F(max-min)/F0 at 10 µM | 4,000 tested, 2% active;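 active means duplicate-averaged calcium fluorescence ratio at least three times the standard deviation of buffer wells, a nonspecific response in parental cells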
HEK293 Ca counter: MrgX1 allosteric activator counter-screen hit in parental HEK293 cells; shares compounds with MrgX1 antag; parental HEK293 calcium flux, Fluo-4 fluorescence ratio; hits give high values; fluorescence ratio F(max-min)/F0 at 10 µM; 4,000 tested, 0.4% active; AID 624114;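 active means calcium fluorescence ratio, averaged over duplicates, at least 3 SD of the buffer-well ratio, meaning a nonspecific response in receptor-free cells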;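 further: untransfected parental HEK293 lacking MrgX1 used as counterscreen for MrgX1 allosteric activators; fluorescence change taken during the second addition on a kinetic imager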
HEK293 Ca cntr2: counter-screen for MrgX1 activators: effect in parental HEK293 cells; shares compounds with MrgX1 antag; Fluo-4 calcium fluorescence (FDSS); hits give high values; fluorescence ratio F(max-min)/F0 at 10 µM; 4,000 tested, 8.7% active; AID 624115;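 active means calcium fluorescence ratio at least three times the spread of buffer wells, meaning a non-specific response in parental cells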
Numbers without * were called inactive; i = inactive; . = no result shown. Shown are actives, neighbours in structure and some others; about 3.5% of the full set was active somewhere.

SMILES	MrgX1 ag	RGS4 pot	MrgX1 PAM	MrgX1 antag	RGS4 block	RGS4 activ val	M3R Ca counter	others
CCCCn1c(=O)c(C(=O)Nc2ncccc2C)c(O)c2ccccc21	35.1*	-9.48*	i	i	i	66.5*	40.8*	MrgX1 ag confirm=i;HEK293 Ca flux=i;HEK293 Ca counter=i;HEK293 Ca cntr2=i
CCOc1ccc(N2C(=O)/C(=C\c3cccs3)C(=O)NC2=S)cc1	i	i	i	i	i	.	.	RGS4 uninduced=i;M3R basal Ca ctr=i
COc1ccc(CN2CCN(C(=O)Cc3ccccc3)CC2)cc1Br	i	i	i	i	i	.	.
Cc1ccc2c(c1)CC1(CN2C)C(=O)NC(=O)N(c2cccc(C)c2C)C1=O (stereo unspecified)	i	i	i	i	i	.	.
CCN(CC)S(=O)(=O)c1cc(NC(=O)C(C)N2CC=C(c3ccccc3)CC2)ccc1C (stereo unspecified)	i	-7.57*	i	i	i	79.0*	34.8*
O=c1[nH]c(=O)n(CCC2=CCCCC2)c(O)c1/C=N/Nc1cccc2ccccc12	i	i	i	i	5.69*	.	.	RGS4 block valid=9.0%*;RGS4 uninduced=i;M3R basal Ca ctr=i
CN(CC1COc2ccccc2O1)c1nc(-c2cccnc2)nc2ccccc12 (stereo unspecified)	i	-10.2*	i	i	i	90.5*	93.3*
NC(=O)c1cc(N2CC2)c([N+](=O)[O-])cc1[N+](=O)[O-]	i	i	i	i	i	.	.
CCOC(=O)N1CCC(NC(=O)CCc2nc(C3=CCN(C)CC3)no2)CC1	i	i	i	i	i	.	.
Cc1cc(N2C(=O)C3CCCN3C2c2ccccc2)no1 (stereo unspecified)	i	i	i	i	i	.	.
C=CCC1(Nc2ccccc2)CC(C)N(C)CC1C (stereo unspecified)	i	-7.71*	i	i	i	59.0*	83.8*
Cc1cc2ccccc2c(=O)n1CC(=O)NCC(=O)N1CCC2(CC1)OCCO2	i	i	i	i	i	.	.
CC(=NCc1ccc2c(c1)OCO2)c1c(O)n(Cc2ccccc2)c(=O)[nH]c1=O	i	i	i	i	i	.	.
COC(=O)[C@@H]1C[C@@]1(C)[C@@H](NP(=O)(c1ccccc1)c1ccccc1)c1ccccc1	i	i	i	i	i	.	.
O=C(Nc1ccccc1Cl)OC1CN2CCC1CC2 (stereo unspecified)	i	-8.47*	i	i	i	88.0*	62.3*
CCC(CO)(C(=O)OC1C[N+]2(C)CCC1CC2)c1ccccc1 (stereo unspecified)	i	-8.9*	i	i	i	.	.
OC(c1cccc(Cl)c1)(c1cccc(Cl)c1)C1CN2CCC1CC2 (stereo unspecified)	i	-13.8*	i	i	i	93.0*	93.3*
CC(Cc1ccccc1Sc1ccc(O)cc1)N(C)C (stereo unspecified)	i	-9.19*	i	i	i	95.0*	93.8*
CN1CCC2(CC1)CC(NC=O)c1ccccc1O2 (stereo unspecified)	i	i	i	i	i	.	.
CCCCCCN1CCN(c2ccc(Cl)cc2)CC1	i	i	i	i	i	.	.
C=C(C)[C@H]1CN[C@H](C(=O)O)[C@H]1CC(=O)O	i	i	i	i	i	.	.
CC(C)(C)c1o[nH]c(=O)c1CC(N)C(=O)O (stereo unspecified)	i	.	i	i	.	.	.
Cc1ccc(-c2cc(-c3ccc(C)cc3)[n+](-c3ccc(C(=O)[O-])cc3)c(-c3ccc(C)cc3)c2)cc1	i	i	i	i	i	.	.
CN1CCN(CCC(C#N)(c2ccccc2)c2ccccc2)CC1	i	-7.73*	i	i	i	93.5*	92.3*
O=C(N/N=C/c1c(O)n(CCc2ccccc2)c(=O)[nH]c1=O)c1ccccc1	i	i	i	-5.42*	i	.	.	RGS4 block valid=i;RGS4 uninduced=i;M3R basal Ca ctr=7.5%*
SMILES	MrgX1 ag	RGS4 pot	MrgX1 PAM	MrgX1 antag	RGS4 block	RGS4 activ val	M3R Ca counter	others
CC(=O)N1CCC(N2CCCC(C(=O)c3cccc(Cl)c3)C2)CC1 (stereo unspecified)	i	-10*	i	i	i	79.5*	83.8*
Cc1ccccc1C(O)(Cc1ccccc1)C1CN2CCC1CC2 (stereo unspecified)	i	-8.21*	i	i	i	92.5*	88.3*
Cn1cccc1/C=C1\C(=O)NC(=O)N(Cc2ccccc2)C1=O	i	i	i	i	i	.	.
CCOP(=S)(NN(Cc1ccccc1)C(=O)c1ccccc1)OCC	i	-14.3*	i	i	i	0.0	0.0
O=C(Nc1ccccc1F)OC1CN2CCC1CC2 (stereo unspecified)	i	-10.4*	i	i	i	51.0*	0.0
O=S1(=O)CC2(N3CCOCC3)CCCCC21 (stereo unspecified)	i	i	i	i	i	.	.
COC(=O)c1ccc(COc2cc(C)cc3oc(=O)c4c(c23)CCCC4)o1	i	-11.3*	i	i	i	79.0*	45.8*
CSc1ccc(C(=O)C2CCCN(Cc3cccnc3)C2)cc1 (stereo unspecified)	i	-8.48*	i	i	i	68.5*	26.3*

From PubChem
